The subject of test [1] is Rattus norvegicus. The test can be described thus: Antidyslipidemic activity in Charles foster rat assessed as increase in triton WR-1339-reduced post heparin lipolytic activity level in plasma at 100 mg/kg, po after 18 hrs by spectrophotometric analysis relative to triton-treated rat. Format: functional. Further details: scale not given: the % may be the effect or the level left. The gist of the method:
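Triton WR-1339 hyperlipidemia in male Charles Foster rats: 400 mg/kg i.p. plus oral dose in gum acacia vehicle, fasted, 6 rats/group. Plasma taken 18 h later from retro-orbital blood. Post-heparin lipolytic activity measured spectrophotometrically as nmol free fatty acids formed/h/ml plasma. Percent change against triton-only rats; mean ± SD.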

Test [2] in a line: Antioxidant activity assessed as decrease in hydroxyl radicals level by measuring formation of malondialdehyde at 200 ug/ml after 90 mins by spectrophotometric analysis relative to control. The format is functional. Further details: scale not given: the % may be the effect or the level left. A digest of the protocol:
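Hydroxyl radicals generated without enzyme from deoxyribose 2.8 mM, FeSO4·7H2O 2 mM, sodium ascorbate 2.0 mM and H2O2 2.8 mM in 50 mM KH2PO4 pH 7.4. Compound at 200 µg/mL. Incubated 37 °C for 90 min. Mannitol as standard.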

Test [3] in a line: Antioxidant activity assessed as decrease in superoxide anions level by measuring formation of formazone at 200 ug/ml after 30 mins by spectrophotometric analysis relative to control. Format: functional. More on the design: scale not given: the % may be the effect or the level left. The gist of the method: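 Superoxide made enzymatically with xanthine ([…]), xanthine oxidase (0.04 U) and nitroblue tetrazolium (320 µM) in 100 mM phosphate buffer pH 8.2. Compound at 200 µg/mL, sonicated in buffer. Incubated 37 °C for 30 min, stopped with glacial acetic acid, formazan read spectrophotometrically. Allopurinol as standard.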

Test [4] in a line: Antioxidant activity assessed as reduction of microsomal lipid per-oxidation level by measuring formation of malondialdehyde at 200 ug/ml after 90 mins by spectrophotometric analysis relative to control. The format is functional. Further details: scale not given: the % may be the effect or the level left.
For test [5], the system named is Rattus norvegicus. The test can be described thus: Antidyslipidemic activity in Charles foster rat assessed as decrease in triton WR-1339-induced phospholipid level in plasma at 100 mg/kg, po after 18 hrs relative to triton-treated rat. The format is functional. More on the design: scale not given: the % may be the effect or the level left. The gist of the method: (§1)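 Male adult Charles Foster rats (200–225 g), six per group. Triton WR-1339 400 mg/kg i.p., with test agent given orally at the same time as a gum acacia suspension in water; food withdrawn. Controls received vehicle. At 18 h, retro-orbital EDTA blood taken and centrifuged 2500 × g for 10 min at 4 °C. Plasma diluted 1:3 in saline; TC, PL and TG read enzymatically on an autoanalyzer. Percent change against triton group.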

Test [6] relates to Rattus norvegicus. The test can be described thus: Antidyslipidemic activity in Charles foster rat assessed as decrease in triton WR-1339-induced total cholesterol level in plasma at 100 mg/kg, po after 18 hrs relative to triton-treated rat. The format is functional. More on the design: scale not given: the % may be the effect or the level left. A digest of the protocol: as §1

The subject of test [7] is Rattus norvegicus. The test can be described thus: Antidyslipidemic activity in Charles foster rat assessed as decrease in triton WR-1339-induced triglyceride level in plasma at 100 mg/kg, po after 18 hrs relative to triton-treated rat. More on the design: scale not given: the % may be the effect or the level left. The format is functional. The gist of the method:
as §1

Test [8] has as its system Rattus norvegicus. The test can be described thus: Antidyslipidemic activity in Charles foster rat assessed as increase in triton WR-1339-reduced lipoprotein lipase level in liver at 100 mg/kg, po relative to triton-treated rat. Format: functional, organism-based. Further details: dose 100 mg/kg. A digest of the protocol:
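Rats given triton WR-1339 (400 mg/kg i.p.) with oral test agent in gum acacia, 6 per group. Liver homogenized 10% w/v in cold 100 mM phosphate buffer pH 7.2 and assayed for total lipoprotein lipase lipolytic activity. Mean ± SD.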

Activity calls are given as the source filed them. The calls are words filed in the database; no cut-off is given here.

In the case of `C=C1CC[C@@H]2[C@](C)(CO)[C@H](O)CC[C@@]2(C)[C@@H]1CCC1=CCOC1=O` [DEOXYANDROGRAPHOLIDE], the Activity turned out to be 6% in the test on Rattus norvegicus [1]; 16% in test [2]; 11% in test [3]; 13% in test [4]; 14% in the test on Rattus norvegicus [5]; 17% with Rattus norvegicus [6]. Besides, the Activity in the test on Rattus norvegicus [7] stood at 12%.
Consider `C=C1CC[C@@H]2[C@](C)(COS(=O)(=O)c3c(C)cc(C)cc3C)[C@H](O)CC[C@@]2(C)[C@@H]1C/C=C1/C(=O)OC[C@H]1OC(C)=O`, for which the Activity with Rattus norvegicus [1] came out at 6%; in test [2], 28%; in test [3], 31%; in test [4], 26%; in the test with Rattus norvegicus [5], 14%; with Rattus norvegicus [6] it was 12%. In the test with Rattus norvegicus [7], the Activity came to 11%.
As to `CC(C)OC(=O)C(C)(C)Oc1ccc(C(=O)c2ccc(Cl)cc2)cc1` [FENOFIBRATE], the Activity amounted to 17% with Rattus norvegicus [1], 33% with Rattus norvegicus [5], 32% in the test with Rattus norvegicus [6] and 33% in the test with Rattus norvegicus [7]. For the same compound, the outcome in the test with Rattus norvegicus [8] was Active.
Take `CC1CC[C@@H]2[C@](C)(CO)[C@H](O)CC[C@@]2(C)[C@@H]1C/C=C1/C(=O)OC[C@H]1O` (stereo partly specified): the Activity came to 5% with Rattus norvegicus [1]; 15% in test [2]; 19% in test [3]; 17% in test [4]; 17% in the test with Rattus norvegicus [5]; 14% in the test on Rattus norvegicus [6]. Also, the Activity in the test with Rattus norvegicus [7] was found to be 15%.
Turning to `C=C1CC[C@@H]2[C@](C)(CO)[C@H](O)CC[C@@]2(C)[C@@H]1C/C=C1\C=COC1=O`, the Activity came to 10% in the test on Rattus norvegicus [1]; 18% in test [2]; 16% in test [3]; 13% in test [4]; 17% in the test with Rattus norvegicus [5]; 19% in the test with Rattus norvegicus [6]. Also, in the test on Rattus norvegicus [7], the Activity is 18%.
On to `C=C1CC[C@@H]2[C@](C)(COC(C)=O)[C@H](OC(C)=O)CC[C@@]2(C)[C@@H]1C/C=C1/C(=O)OC[C@H]1OC(C)=O`, for which the Activity in the test on Rattus norvegicus [1] was 11%; in test [2] it was 16%; in test [3], 12%; in test [4], 11%; in the test on Rattus norvegicus [5] it was 16%; with Rattus norvegicus [6] it was 19%. In addition, the Activity with Rattus norvegicus [7] amounted to 18%.
On to `OC[C@@H](O)[C@@H](O)[C@H](O)[C@H](O)CO`, for which the Activity in test [2] was 50%.
For `C=C1CC[C@@H]2[C@]3(C)COC(C)(C)O[C@@H]3CC[C@@]2(C)[C@@H]1C/C=C1/C(=O)OC[C@H]1O`, the Activity is 6% in the test on Rattus norvegicus [1]; 11% in test [2]; 15% in test [3]; 17% in test [4]; 12% in the test on Rattus norvegicus [5]; 16% in the test on Rattus norvegicus [6]. For the same compound, in the test on Rattus norvegicus [7], the Activity was 15%.
As for `Cc1ccc(C)c(OCCCC(C)(C)C(=O)O)c1` [GEMFIBROZIL], the Activity with Rattus norvegicus [1] is on record as 16%; with Rattus norvegicus [5] it was 30%; with Rattus norvegicus [6], 30%; in the test with Rattus norvegicus [7], 28%. In addition, the result with Rattus norvegicus [8] was Active.
Take `Oc1ncnc2[nH]ncc12`: in test [3], the Activity was 54%.
As for `C=C1CC[C@@H]2[C@](C)(CO)[C@H](O)CC[C@@]2(C)[C@@H]1CCC1C(=O)OC[C@H]1O` (stereo partly specified), the Activity amounted to 5% with Rattus norvegicus [1]; 11% in test [2]; 14% in test [3]; 10% in test [4]; 10% in the test with Rattus norvegicus [5]; 12% in the test with Rattus norvegicus [6]. The Activity with Rattus norvegicus [7] was found to be 11%.
As for `C[C@]1(CO)[C@H]2CC[C@@]3(CO3)[C@@H](C/C=C3/C(=O)OC[C@H]3O)[C@]2(C)CC[C@H]1O`, the Activity in the test on Rattus norvegicus [1] was 6%; in test [2], 15%; in test [3], 17%; in test [4] it was 14%; in the test with Rattus norvegicus [5], 17%; with Rattus norvegicus [6], 15%. Further, the Activity with Rattus norvegicus [7] is listed as 14%.
As to `C=C1CC[C@H]2[C@@](C)(CCC(=O)[C@@]2(C)C=O)[C@@H]1C/C=C1/C(=O)OC[C@H]1O`, the Activity with Rattus norvegicus [1] is 4%; in test [2], 12%; in test [3], 16%; in test [4] it was 14%; in the test on Rattus norvegicus [5], 10%; in the test on Rattus norvegicus [6] it was 13%. Besides, in the test on Rattus norvegicus [7], the Activity stood at 10%.
With `C=C1CC[C@@H]2[C@](C)(COS(=O)(=O)c3c(C)cc(C)cc3C)[C@H](O)CC[C@@]2(C)[C@@H]1C/C=C1/C(=O)OC[C@H]1O`, the Activity in the test with Rattus norvegicus [1] came to 12%; in test [2], 25%; in test [3], 23%; in test [4], 26%; with Rattus norvegicus [5], 20%; with Rattus norvegicus [6] it was 22%. Besides, in the test with Rattus norvegicus [7], the Activity was found to be 20%.
Take `Cc1c(C)c2c(c(C)c1O)CC[C@@](C)(CCC[C@H](C)CCC[C@H](C)CCCC(C)C)O2`: the Activity in test [4] stood at 55%.
With `C=C1CC[C@@H]2[C@](C)(CO)[C@H](O)CC[C@@]2(C)[C@@H]1C/C=C1/C(=O)OC[C@H]1OC(C)=O`, the Activity in the test with Rattus norvegicus [1] came out at 7%; in test [2], 17%; in test [3], 19%; in test [4], 19%; in the test on Rattus norvegicus [5] it was 13%; with Rattus norvegicus [6], 13%. In the test with Rattus norvegicus [7], the Activity is reported as 15%.
For `C=C1CC[C@@H]2[C@](C)(COS(=O)(=O)c3ccc(C)cc3)[C@H](O)CC[C@@]2(C)[C@@H]1C/C=C1/C(=O)OC[C@H]1OC(C)=O`, the Activity in the test on Rattus norvegicus [1] worked out at 13%; in test [2] it was 30%; in test [3], 27%; in test [4], 29%; in the test with Rattus norvegicus [5], 22%; in the test with Rattus norvegicus [6] it was 20%. The Activity in the test with Rattus norvegicus [7] came to 22%.
`C=C1CC[C@@H]2[C@]3(C)COC(C)(C)O[C@@H]3CC[C@@]2(C)[C@@H]1C/C=C1/C(=O)OC[C@H]1OC(C)=O`: the Activity in the test on Rattus norvegicus [1] was 5%; in test [2], 25%; in test [3], 23%; in test [4], 26%; in the test on Rattus norvegicus [5], 14%; in the test on Rattus norvegicus [6], 16%. Also, the Activity with Rattus norvegicus [7] came out at 13%.
Turning to `CC1CC[C@@H]2[C@](C)(CO)[C@H](O)CC[C@@]2(C)[C@@H]1CCC1C(=O)OC[C@H]1O` (stereo partly specified), the Activity is 4% in the test on Rattus norvegicus [1]; 17% in test [2]; 13% in test [3]; 14% in test [4]; 13% in the test on Rattus norvegicus [5]; 11% with Rattus norvegicus [6]. Moreover, the Activity in the test on Rattus norvegicus [7] worked out at 15%.

The values are drawn from ChEMBL document CHEMBL2434829, “Synthesis of new andrographolide derivatives and evaluation of their antidyslipidemic, LDL-oxidation and antioxidant activity” (2013).
